Measured values as given in ChEMBL document CHEMBL1139413, “Discovery of the first potent and orally efficacious agonist of the orphan G-protein coupled receptor 119” (J Med Chem, 2008).
Values joined by “and” are separate entries in the source; they are usually repeats but may differ in a detail not shown here. Identical values can stand only once. Active and inactive are the calls of the source. The calls are words filed in the database; no cut-off is given here.

Legend:
Canis lupus familiaris = organism: Canis lupus familiaris; assay: Agonist activity at dog GPR119 transfected in Xenopus dermal melanophore assessed as dispersion of melatonin-induced pigmentation; assay type: functional
Method in brief: (§1)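 Cultured Xenopus dermal melanophores transiently transfected with GPR119 plasmid, plated in 384-well format. At 48 h post-transfection, pigment aggregated with melatonin (10nM, 1 h), then compounds applied for 1 h. Pigment dispersion read as absorbance (light transmission) to build concentration-response curves; EC50 with log SD, number of determinations given.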

[1] = molecular target: T1, Glucose-dependent insulinotropic receptor (Mus musculus) (UniProt Q7TQP3); assay: Agonist activity at mouse GPR119 transfected in Xenopus dermal melanophore assessed as dispersion of melatonin-induced pigmentation; assay type: functional; method in brief: as §1
T1 sequence (whole entry): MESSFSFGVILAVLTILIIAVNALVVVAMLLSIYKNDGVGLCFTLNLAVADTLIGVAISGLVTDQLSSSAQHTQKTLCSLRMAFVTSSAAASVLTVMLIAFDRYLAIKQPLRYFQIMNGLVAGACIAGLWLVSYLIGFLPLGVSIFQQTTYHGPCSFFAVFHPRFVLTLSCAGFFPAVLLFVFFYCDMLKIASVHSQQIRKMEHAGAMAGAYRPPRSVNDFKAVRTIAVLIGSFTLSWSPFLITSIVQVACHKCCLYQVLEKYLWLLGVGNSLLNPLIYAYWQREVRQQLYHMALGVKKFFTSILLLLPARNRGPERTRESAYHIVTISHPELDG

Mus musculus [2] = assay: Increase in glucose dependent insulin release in wild type C57BL/6J mouse at 20 mg/kg, po by oral glucose tolerance test; assay type: functional, organism-based; set-up: dose 20 mg/kg
[3] = Half life in C57BL/6J mouse at 10 mg/kg, po; assay type: ADME, organism-based; set-up: dose 10 mg/kg, route oral; conditions: in vivo
Method in brief: (§2)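 Mouse oral PK: C57/bl6J mice given a single 10 mg/kg po dose; plasma exposure profile used to derive tmax, Cmax, AUC (area under exposure curve) and terminal t1/2. No iv arm run in mouse.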

Macaca fascicularis = organism: Macaca fascicularis; assay: Agonist activity at cynomolgus monkey GPR119 transfected in Xenopus dermal melanophore assessed as dispersion of melatonin-induced pigmentation; assay type: functional; method in brief: as §1
[4] = Cmax in C57BL/6J mouse at 10 mg/kg, po; assay type: ADME, organism-based; set-up: dose 10 mg/kg, route oral; conditions: in vivo; method in brief: as §2
Mus musculus [5] = assay: Increase in glucose dependent insulin release in GPR119 deficient C57BL/6J mouse at 20 mg/kg, po by oral glucose tolerance test; assay type: functional, organism-based; set-up: dose 20 mg/kg
[6] = Tmax in C57BL/6J mouse at 10 mg/kg, po; assay type: ADME, organism-based; set-up: dose 10 mg/kg, route oral; conditions: in vivo; method in brief: as §2
[7] = molecular target: Voltage-gated inwardly rectifying potassium channel KCNH2 (Homo sapiens, UniProt Q12809); assay: Inhibition of hERG upto 10 uM by patch clamp assay; assay type: toxicity
Method in brief: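 hERG channel current measured by patch clamp, compound tested up to 10 µM.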

[8] = Agonist activity at GPR119 in hamster HIT-T15 cells stimulation of assessed as cAMP production; assay type: functional, cell-based; conditions: Cricetinae
[9] = molecular target: T2, Glucose-dependent insulinotropic receptor (Homo sapiens, UniProt Q8TDV5); assay: Agonist activity at […] transfected in Xenopus dermal melanophore assessed as dispersion of melatonin-induced pigmentation; assay type: functional; method in brief: as §1
T2 sequence (Q8TDV5 whole entry): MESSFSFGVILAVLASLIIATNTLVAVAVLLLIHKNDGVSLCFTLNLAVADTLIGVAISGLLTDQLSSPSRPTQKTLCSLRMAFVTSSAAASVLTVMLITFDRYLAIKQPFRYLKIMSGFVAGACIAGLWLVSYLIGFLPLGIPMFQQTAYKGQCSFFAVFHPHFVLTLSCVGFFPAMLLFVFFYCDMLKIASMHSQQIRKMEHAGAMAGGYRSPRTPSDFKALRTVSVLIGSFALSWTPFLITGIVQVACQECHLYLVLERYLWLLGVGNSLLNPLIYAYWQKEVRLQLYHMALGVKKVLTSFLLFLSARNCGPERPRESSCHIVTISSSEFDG

[10] = Inhibition of cytochrome
Mus musculus [11] = organism: Mus musculus; assay: Increase in glucose dependent insulin release in diabetic KK/ay mouse by oral glucose tolerance test; assay type: functional, organism-based
[12] = Tmax in Sprague-Dawley rat at 10 mg/kg, po; assay type: ADME, organism-based; set-up: dose 10 mg/kg, route oral; conditions: in vivo
Method in brief: (§3)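 Rat oral PK: single 10 mg/kg po dose; plasma tmax, Cmax, AUC, terminal t1/2 determined, with oral bioavailability (%F) also reported.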

[13] = Cmax in Sprague-Dawley rat at 10 mg/kg, po; assay type: ADME, organism-based; set-up: dose 10 mg/kg, route oral; conditions: in vivo; method in brief: as §3
[14] = molecular target: T3, Glucose-dependent insulinotropic receptor (Rattus norvegicus) (UniProt Q7TQN8); assay: Agonist activity at rat GPR119 transfected in Xenopus dermal melanophore assessed as dispersion of melatonin-induced pigmentation; assay type: functional; method in brief: as §1
T3 sequence (whole entry): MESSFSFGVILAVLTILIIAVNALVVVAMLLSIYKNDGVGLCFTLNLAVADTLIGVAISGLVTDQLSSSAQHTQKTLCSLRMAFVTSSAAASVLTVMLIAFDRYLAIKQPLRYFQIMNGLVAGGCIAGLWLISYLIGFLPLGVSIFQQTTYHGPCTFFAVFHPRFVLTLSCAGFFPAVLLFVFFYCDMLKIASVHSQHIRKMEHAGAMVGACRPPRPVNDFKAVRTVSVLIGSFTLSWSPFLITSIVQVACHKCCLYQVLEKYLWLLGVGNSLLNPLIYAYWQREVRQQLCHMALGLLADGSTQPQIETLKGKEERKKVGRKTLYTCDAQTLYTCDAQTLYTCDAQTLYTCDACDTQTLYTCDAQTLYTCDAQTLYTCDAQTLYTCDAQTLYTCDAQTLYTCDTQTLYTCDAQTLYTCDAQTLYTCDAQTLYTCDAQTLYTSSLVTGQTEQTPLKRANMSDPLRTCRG

[15] = AUC in C57BL/6J mouse at 10 mg/kg, po; assay type: ADME, organism-based; set-up: dose 10 mg/kg, route oral; conditions: plasma; method in brief: as §2
[16] = AUC in Sprague-Dawley rat at 10 mg/kg, po; assay type: ADME, organism-based; set-up: dose 10 mg/kg, route oral; conditions: plasma; method in brief: as §3
[17] = Half life in Sprague-Dawley rat at 10 mg/kg, po; assay type: ADME, organism-based; set-up: dose 10 mg/kg, route oral; conditions: in vivo; method in brief: as §3
Rattus norvegicus = assay: Effect on glucose excursion in Sprague-Dawley rat at 30 mg/kg, po by oral glucose tolerance test; assay type: functional, organism-based; set-up: dose 30 mg/kg
[18] = Oral bioavailability in Sprague-Dawley rat at 10 mg/kg; assay type: ADME, organism-based; conditions: in vivo; method in brief: as §3
[19] = molecular target: T2, Glucose-dependent insulinotropic receptor; assay: Inverse agonist activity at GPR119 expressed in HEK293 cells assessed as cAMP level by flash plate assay; assay type: functional, cell-based
Method in brief: (§4)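 HEK293 cells transiently transfected with GPR119; crude plasma membranes prepared 48 h post-transfection. Membrane adenylyl cyclase read by FlashPlate cAMP kit: 15 µg membrane protein, 60 min at room temperature in 20 mM HEPES pH 7.4 with 10 µM GTP, 0.1 mM ATP, 500 µM IBMX, 10 mM phosphocreatine, creatine phosphokinase. cAMP from on-plate standard curve; usually n = 1 or 2.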

[20] = molecular target: T2, Glucose-dependent insulinotropic receptor; assay: Agonist activity at GPR119 expressed in HEK293 cells assessed as cAMP level by flash plate assay; assay type: functional, cell-based; method in brief: as §4

Sequence of Voltage-gated inwardly rectifying potassium channel KCNH2 (Q12809 whole entry): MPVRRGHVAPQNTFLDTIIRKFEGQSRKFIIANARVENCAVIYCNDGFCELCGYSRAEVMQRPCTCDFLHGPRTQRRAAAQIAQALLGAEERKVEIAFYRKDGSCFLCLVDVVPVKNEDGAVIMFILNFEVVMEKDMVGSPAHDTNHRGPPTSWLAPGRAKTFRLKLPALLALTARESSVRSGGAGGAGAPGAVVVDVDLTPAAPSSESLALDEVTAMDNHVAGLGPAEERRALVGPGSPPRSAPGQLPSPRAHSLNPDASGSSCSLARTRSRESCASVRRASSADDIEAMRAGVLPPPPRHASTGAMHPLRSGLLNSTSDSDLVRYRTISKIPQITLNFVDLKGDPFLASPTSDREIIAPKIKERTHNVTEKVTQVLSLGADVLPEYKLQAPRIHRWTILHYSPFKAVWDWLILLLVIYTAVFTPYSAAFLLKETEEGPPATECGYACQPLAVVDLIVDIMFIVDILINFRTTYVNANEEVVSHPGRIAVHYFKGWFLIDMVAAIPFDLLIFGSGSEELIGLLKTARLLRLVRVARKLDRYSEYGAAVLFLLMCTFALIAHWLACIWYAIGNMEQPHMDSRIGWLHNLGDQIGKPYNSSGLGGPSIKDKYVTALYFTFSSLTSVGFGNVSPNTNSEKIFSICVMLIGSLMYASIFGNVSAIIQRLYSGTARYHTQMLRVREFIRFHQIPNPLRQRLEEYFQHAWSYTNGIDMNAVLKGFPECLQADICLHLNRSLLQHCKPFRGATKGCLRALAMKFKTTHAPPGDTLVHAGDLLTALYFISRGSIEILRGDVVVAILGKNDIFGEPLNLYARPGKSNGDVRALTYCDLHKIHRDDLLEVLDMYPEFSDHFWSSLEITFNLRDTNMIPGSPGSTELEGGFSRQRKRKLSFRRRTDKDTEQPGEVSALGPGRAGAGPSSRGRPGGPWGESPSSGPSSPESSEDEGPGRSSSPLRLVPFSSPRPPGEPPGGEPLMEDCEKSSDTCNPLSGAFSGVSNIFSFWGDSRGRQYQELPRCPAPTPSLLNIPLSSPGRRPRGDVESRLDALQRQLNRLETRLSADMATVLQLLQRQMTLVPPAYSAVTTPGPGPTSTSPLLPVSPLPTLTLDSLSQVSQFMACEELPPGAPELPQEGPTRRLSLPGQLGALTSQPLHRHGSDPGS

SMILES: CC(C)c1noc(C2CCN(c3ncnc(Nc4ccc(S(C)(=O)=O)cc4F)c3[N+](=O)[O-])CC2)n1
- Activity (Canis lupus familiaris): 1.6 nM
- Activity [1]: 12 nM
- Activity (Mus musculus [2]): Active
- half-life [3]: 3.4 h
- Activity (Macaca fascicularis): 0.4 nM
- Cmax [4]: 4980 ng/mL
- Activity (Mus musculus [5]): inactive
- Tmax [6]: 0.5 h
- Activity [7]: Not Active
- EC50 [8]: 4.7 nM
- EC50 [9]: 0.68 nM
- Activity [10]: inactive
- Activity (Mus musculus [11]): Active
- Tmax [12]: 1 h
- Cmax [13]: 126 ng/mL and 250 nM
- Activity [14]: 14 nM
- AUC [15]: 19800 ng·h/mL
- AUC [16]: 263 ng·h/mL
- half-life [17]: 1.1 h
- Activity (Rattus norvegicus): inactive
- bioavailability [18]: 12%

SMILES: CCOC(=O)C1CCN(c2ncnc(Oc3ccc(OCCOC)cc3)c2[N+](=O)[O-])CC1
- IC50 [19]: 500 nM

SMILES: CC(C)c1nc(C2CCN(c3ncnc(Nc4ccc(S(=O)(=O)C(C)C)cc4F)c3[N+](=O)[O-])CC2)[o+][n-]1
- EC50 [9]: 7.9 nM

SMILES: CCOC(=O)C1CCN(c2ncnc(Oc3ccc(C(=O)CC(=O)OC)cc3)c2[N+](=O)[O-])CC1
- EC50 [20]: 1000 nM

SMILES: CCOC(=O)C1CCN(c2ncnc(Oc3ccc(-n4cncn4)cc3)c2[N+](=O)[O-])CC1
- EC50 [20]: 2500 nM

SMILES: CCS(=O)(=O)c1ccc(Nc2ncnc(N3CCC(c4nc(C(C)C)[n-][o+]4)CC3)c2[N+](=O)[O-])c(F)c1
- EC50 [9]: 7 nM

SMILES: CCOC(=O)C1CCN(c2ncnc(Oc3cc(C(F)(F)F)nn3C)c2[N+](=O)[O-])CC1
- IC50 [19]: 84 nM

SMILES: CCOC(=O)C1CCN(c2ncnc(Oc3ccc(S(C)(=O)=O)cc3)c2[N+](=O)[O-])CC1
- EC50 [20]: 1900 nM

SMILES: CS(=O)(=O)c1ccc(Nc2ncnc(N3CCC(c4nc(CC5CC5)no4)CC3)c2[N+](=O)[O-])cc1
- EC50 [9]: 160 nM

SMILES: CCOC(=O)C1CCN(c2ncnc(Nc3ccc(S(C)(=O)=O)cc3)c2[N+](=O)[O-])CC1
- EC50 [20]: 1200 nM

SMILES: CCSc1ccc(Nc2ncnc(N3CCC(c4nc(C(C)C)no4)CC3)c2[N+](=O)[O-])cc1
- EC50 [9]: 110 nM

SMILES: CC(C)c1noc(C2CCN(c3ncnc(Nc4ccc(S(C)(=O)=O)cc4)c3[N+](=O)[O-])CC2)n1
- EC50 [9]: 5.8 nM

SMILES: CCOC(=O)C1CCN(c2ncnc(Oc3ccc(S(N)(=O)=O)cc3)c2[N+](=O)[O-])CC1
- EC50 [20]: 3000 nM

SMILES: CCCS(=O)(=O)c1ccc(Nc2ncnc(N3CCC(c4nc(C(C)C)no4)CC3)c2[N+](=O)[O-])cc1
- EC50 [9]: 4.7 nM

SMILES: CC(C)c1noc(C2CCN(c3ncnc(Nc4ccc(S(C)(=O)=O)c(F)c4)c3[N+](=O)[O-])CC2)n1
- EC50 [9]: 3.4 nM

SMILES: CS(=O)(=O)c1ccc(Nc2ncnc(N3CCC(c4nc(-c5cccc(C(F)(F)F)c5)no4)CC3)c2[N+](=O)[O-])cc1
- EC50 [9]: 24 nM

SMILES: CCS(=O)(=O)c1ccc(Nc2ncnc(N3CCC(c4nc(C(C)C)no4)CC3)c2[N+](=O)[O-])cc1
- EC50 [9]: 17 nM

SMILES: CCOC(=O)C1CCN(c2ncnc(Nc3ccc(-n4cncn4)cc3)c2[N+](=O)[O-])CC1
- EC50 [20]: 400 nM

SMILES: CS(=O)(=O)c1ccc(Nc2ncnc(N3CCC(c4nc(-c5cccnc5)[n-][o+]4)CC3)c2[N+](=O)[O-])cc1
- EC50 [9]: 660 nM

SMILES: CCCc1noc(C2CCN(c3ncnc(Nc4ccc(S(C)(=O)=O)cc4)c3[N+](=O)[O-])CC2)n1
- EC50 [9]: 430 nM

SMILES: CC(C)c1noc(C2CCN(c3ncnc(Nc4ccc(S(=O)(=O)C(C)C)cc4)c3[N+](=O)[O-])CC2)n1
- EC50 [9]: 7.8 nM

SMILES: CS(=O)(=O)c1ccc(Nc2ncnc(N3CCC(c4nc(C5CC5)no4)CC3)c2[N+](=O)[O-])cc1
- EC50 [9]: 25 nM

SMILES: CC(C)(C)c1noc(C2CCN(c3ncnc(Nc4ccc(S(C)(=O)=O)cc4)c3[N+](=O)[O-])CC2)n1
- EC50 [9]: 1.5 nM

SMILES: Cc1noc(C2CCN(c3ncnc(Nc4ccc(S(C)(=O)=O)cc4)c3[N+](=O)[O-])CC2)n1
- EC50 [9]: 260 nM

SMILES: CC[S+]([O-])c1ccc(Nc2ncnc(N3CCC(c4nc(C(C)C)no4)CC3)c2[N+](=O)[O-])cc1 (stereo not drawn)
- EC50 [9]: 17.1 nM

SMILES: CCc1noc(C2CCN(c3ncnc(Nc4ccc(S(C)(=O)=O)cc4)c3[N+](=O)[O-])CC2)n1
- EC50 [9]: 10 nM

SMILES: CCOC(=O)C1CCN(c2ncnc(Oc3ccc(CCC(C)=O)cc3)c2[N+](=O)[O-])CC1
- EC50 [20]: 1700 nM

SMILES: CCOC(=O)C1CCN(c2ncnc(Oc3ccc(Br)cc3)c2[N+](=O)[O-])CC1
- IC50 [19]: 50 nM
